Measured values collected from several papers.
Target: Mitogen-activated protein kinase kinase kinase kinase 2 (MAP4K2, Homo sapiens, UniProt Q12851)
Sequence (Q12851 1-820, as in one of the studies): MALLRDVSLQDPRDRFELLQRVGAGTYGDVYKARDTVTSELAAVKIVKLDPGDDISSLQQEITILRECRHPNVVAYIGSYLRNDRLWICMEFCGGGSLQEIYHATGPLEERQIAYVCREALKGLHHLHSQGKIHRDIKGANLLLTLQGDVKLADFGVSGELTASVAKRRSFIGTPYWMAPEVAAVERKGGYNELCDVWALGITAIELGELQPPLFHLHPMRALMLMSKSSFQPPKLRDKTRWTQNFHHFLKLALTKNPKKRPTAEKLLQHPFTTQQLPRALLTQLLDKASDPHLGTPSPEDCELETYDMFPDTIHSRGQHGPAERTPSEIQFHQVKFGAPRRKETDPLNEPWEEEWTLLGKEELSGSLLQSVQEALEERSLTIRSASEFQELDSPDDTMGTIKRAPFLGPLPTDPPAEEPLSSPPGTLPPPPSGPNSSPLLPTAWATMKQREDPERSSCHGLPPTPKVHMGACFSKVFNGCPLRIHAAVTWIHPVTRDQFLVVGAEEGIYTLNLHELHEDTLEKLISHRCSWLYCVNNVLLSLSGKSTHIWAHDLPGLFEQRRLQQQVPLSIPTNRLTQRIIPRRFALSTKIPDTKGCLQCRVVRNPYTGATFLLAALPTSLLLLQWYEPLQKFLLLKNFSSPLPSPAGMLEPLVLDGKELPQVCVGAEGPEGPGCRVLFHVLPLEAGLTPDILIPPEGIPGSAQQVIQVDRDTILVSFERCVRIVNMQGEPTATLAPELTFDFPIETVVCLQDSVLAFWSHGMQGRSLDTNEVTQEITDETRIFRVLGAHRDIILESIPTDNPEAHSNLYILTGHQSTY

COc1cc(Nc2c(C#N)cnc3cc(OCCCN4CCN(C)CC4)c(OC)cc23)c(Cl)cc1Cl  remaining signal (cell-free assay; 0.5 µM): 3.16%
C[C@@H](c1cccc(C#N)c1)n1cc(Cl)cc(C(N)=O)c1=N  remaining binding (cell-free assay, competition with immobilised ligand; 1 µM): 90%
Cc1cnc(NC2CCOCC2)nc1-n1cnc(C(=O)NC(CN)c2cc(F)cc(Cl)c2)c1 (centres unmarked)  remaining activity (enzyme activity, inhibitor, radiometric; 1 µM): 100%
Cc1ccc(C(=O)Nc2ccc(CN3CCN(C)CC3)c(C(F)(F)F)c2)cc1C#Cc1cnc2cccnn12  remaining activity (enzyme activity, inhibitor; 23.5 nM): 4.9%
COc1cc(Nc2cnc(C#N)c(O[C@H](C)CN(C)C)n2)ncc1-c1cnn(C)c1  remaining activity (enzyme activity, inhibitor, radiometric; 10 µM): 56%
Cc1ccc(Nc2nccc(N(C)c3ccc4c(C)n(C)nc4c3)n2)cc1S(N)(=O)=O  inhibition (enzyme activity, inhibitor; 10 µM): 83%
COc1cc(Cl)c(C(=O)N[C@@H](CN[C@H]2CC[C@@H](N)CC2)Cc2ccc(C#N)cc2)cc1-c1ccc(CN[C@H](C)c2ccc(C)cc2)o1  remaining activity (enzyme activity, inhibitor; 1 µM): 94%
O=C1Nc2ccc(Cl)cc2C1=Cc1cc(Cl)c(O)c(Cl)c1  remaining signal (cell-free assay; 0.5 µM): 62.6%
O=C1NC(c2ccccn2)Sc2ccccc21 (centres unmarked)  remaining binding (cell-free assay, competition with immobilised ligand; 1 µM): 83%
COc1cc2ncnc(Nc3ccc(Oc4ccccc4)cc3C)c2cc1OC  inhibition (enzyme activity, inhibitor; 1 µM): 2%
O=C1NC(=O)c2cc(Nc3ccc(F)cc3)c(Nc3ccc(F)cc3)cc21  remaining signal (cell-free assay; 0.5 µM): 98.2%
CNC(=O)c1cc(Oc2ccc(NC(=O)Nc3ccc(Cl)c(C(F)(F)F)c3)cc2)ccn1  inhibition (enzyme activity, inhibitor; 0.3 µM): 5%
FC(F)(F)Oc1cccc(-c2cnc3ccc(-c4ccncc4)nn23)c1  activity vs control (enzyme activity, inhibitor, radiometric; 1 µM): 37%
c1ccc(N2CCN(Cc3nc4ccccc4[nH]3)CC2)nc1  remaining binding (binding, competition with immobilised ligand; 1 µM): 100%
CC(C)(C)c1nc2c(s1)c1nc(N)ncc1c1ccc(NS(=O)(=O)c3c(F)cccc3F)c(F)c12  remaining activity (enzyme activity, inhibitor, radiometric; 1 µM): 114%
Cc1cc(NC(=O)c2cccc3cc(-c4cccc5[nH]nc(N)c45)ccc23)ccc1F  activity vs control (enzyme activity, inhibitor; 0.1 µM): 88%
CSc1cccnc1N1CCN(Cc2nc3ccccc3[nH]2)CC1  remaining binding (cell-free assay, competition with immobilised ligand; 1 µM): 100%
FC(F)c1nc2ccccc2n1-c1nc(N2CCOCC2)nc(N2CCOCC2)n1  remaining activity (enzyme activity, inhibitor; 10 µM): 104%
CC(=O)N1CCC(c2ccc(C(=O)NC(=N)N)cc2C(F)(F)F)CC1  remaining binding (cell-free assay, competition with immobilised ligand; 1 µM): 100%
CC/C(=N\NC(=O)NCc1cccc(O)c1)c1ccc(O)c(C)c1O  inhibition (enzyme activity, inhibitor; 0.1 µM): 1.4%
O=C(Nc1cccnn1)N1CCC(=Cc2cccc(Oc3ccc(C(F)(F)F)cn3)c2)CC1  remaining binding (cell-free assay, competition with immobilised ligand; 1 µM): 100%
CN1CCN(C(=O)c2ccc3cc(CCNc4ccnc5ccc(C#N)cc45)ccc3c2)CC1  inhibition (binding, competition with immobilised ligand; 2 µM): > 35%
O=c1nc(-c2ccccn2)sc2ccccc12  remaining binding (binding, competition with immobilised ligand; 1 µM): 100%
CCN(CC)CCNC(=O)c1c(C)[nH]c(/C=C2\C(=O)Nc3ccc(F)cc32)c1C  inhibition (enzyme activity, inhibitor; 0.3 µM): 45%
Cc1sc(C(=O)NC2COC2)cc1-n1cc(NC(=O)Nc2c(F)cccc2Cl)cn1  remaining activity (enzyme activity, inhibitor; 10 µM): 90.2%
Cc1c(NC(=O)c2cc(C(N)=O)nc3cc(F)ccc23)c(C(F)(F)F)nn1Cc1ccc(C#N)cc1  remaining binding (cell-free assay, competition with immobilised ligand; 1 µM): 88%
